In ChEMBL document CHEMBL1629518, “Structure-based approach to nanomolar, water soluble matrix metalloproteinases inhibitors (MMPIs)” (Eur J Med Chem, 2010) one finds Ki and solubility data, which are given here for 10 compounds.

Converted amounts (≈) assume the structure as drawn.

The target of one data set is T1, Interstitial collagenase (Homo sapiens, UniProt P03956).
T1 sequence (P03956 whole entry): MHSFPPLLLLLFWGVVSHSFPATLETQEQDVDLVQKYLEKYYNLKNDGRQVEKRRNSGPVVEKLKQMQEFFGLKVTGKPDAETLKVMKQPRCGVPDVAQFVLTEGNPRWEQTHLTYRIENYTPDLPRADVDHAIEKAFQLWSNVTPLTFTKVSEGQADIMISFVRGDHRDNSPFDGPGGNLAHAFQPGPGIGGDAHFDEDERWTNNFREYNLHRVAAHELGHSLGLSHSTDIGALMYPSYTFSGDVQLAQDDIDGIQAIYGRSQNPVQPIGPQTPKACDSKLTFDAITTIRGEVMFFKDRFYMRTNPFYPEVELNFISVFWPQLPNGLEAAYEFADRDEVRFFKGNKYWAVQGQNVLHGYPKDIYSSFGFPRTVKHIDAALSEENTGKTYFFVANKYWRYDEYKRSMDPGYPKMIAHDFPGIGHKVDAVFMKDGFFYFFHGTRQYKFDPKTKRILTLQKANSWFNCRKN
The data set is described as follows: Inhibition of MMP1 by fluorimetric assay. The method in brief:
(§1)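 Enzyme source was the catalytic domain of each MMP. Inhibition was reported as Ki values.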

A short description of data set [1]: Solubility of the compound in water. The class given is physicochemical.
A further data set has as its target Collagenase 3 (Homo sapiens, UniProt P45452). The data set is described as follows: Inhibition of MMP13 by fluorimetric assay. The method in brief: as §1
The target of another data set is T2, Matrilysin (Homo sapiens, UniProt P09237).
T2 sequence (P09237 whole entry): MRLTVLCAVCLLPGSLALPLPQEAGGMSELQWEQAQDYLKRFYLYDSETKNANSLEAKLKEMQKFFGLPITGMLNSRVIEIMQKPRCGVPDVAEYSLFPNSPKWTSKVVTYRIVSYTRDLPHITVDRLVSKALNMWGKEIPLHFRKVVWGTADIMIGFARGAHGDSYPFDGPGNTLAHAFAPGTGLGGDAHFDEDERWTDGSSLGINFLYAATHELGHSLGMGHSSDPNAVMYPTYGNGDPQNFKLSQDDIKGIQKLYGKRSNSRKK
The data set is described as follows: Inhibition of MMP7 by fluorimetric assay. The method, boiled down: as §1

The target in another data set is Neutrophil collagenase (Homo sapiens, UniProt P22894). Nature of the data set: Inhibition of MMP8 by fluorimetric assay. The method, boiled down: as §1
In data set [2] the target is Macrophage metalloelastase (Homo sapiens, UniProt P39900). The data set is described as follows: Inhibition of MMP12 by fluorimetric assay. The method, boiled down:
as §1

As a reminder, the Ki is a measure of affinity in units of concentration, obtained from inhibition or displacement. Low values mean tighter binding, high ones weaker binding. By solubility is commonly meant the dissolved amount per volume that the medium holds. Higher therefore signals much dissolved substance.

Chain of Macrophage metalloelastase (P39900 whole entry): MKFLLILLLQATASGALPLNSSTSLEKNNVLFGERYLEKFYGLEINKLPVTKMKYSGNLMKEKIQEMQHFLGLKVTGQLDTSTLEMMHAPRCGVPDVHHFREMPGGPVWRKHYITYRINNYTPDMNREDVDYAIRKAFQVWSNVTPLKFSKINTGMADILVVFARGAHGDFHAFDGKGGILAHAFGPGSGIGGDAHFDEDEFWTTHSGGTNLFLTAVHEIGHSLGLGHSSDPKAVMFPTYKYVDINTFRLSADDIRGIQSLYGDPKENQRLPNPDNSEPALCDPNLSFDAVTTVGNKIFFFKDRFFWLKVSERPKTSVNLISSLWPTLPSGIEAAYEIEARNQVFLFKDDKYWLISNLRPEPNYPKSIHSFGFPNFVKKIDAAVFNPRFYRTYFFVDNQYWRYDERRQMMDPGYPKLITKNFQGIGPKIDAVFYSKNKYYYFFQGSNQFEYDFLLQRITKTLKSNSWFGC
Chain of Neutrophil collagenase (P22894 whole entry): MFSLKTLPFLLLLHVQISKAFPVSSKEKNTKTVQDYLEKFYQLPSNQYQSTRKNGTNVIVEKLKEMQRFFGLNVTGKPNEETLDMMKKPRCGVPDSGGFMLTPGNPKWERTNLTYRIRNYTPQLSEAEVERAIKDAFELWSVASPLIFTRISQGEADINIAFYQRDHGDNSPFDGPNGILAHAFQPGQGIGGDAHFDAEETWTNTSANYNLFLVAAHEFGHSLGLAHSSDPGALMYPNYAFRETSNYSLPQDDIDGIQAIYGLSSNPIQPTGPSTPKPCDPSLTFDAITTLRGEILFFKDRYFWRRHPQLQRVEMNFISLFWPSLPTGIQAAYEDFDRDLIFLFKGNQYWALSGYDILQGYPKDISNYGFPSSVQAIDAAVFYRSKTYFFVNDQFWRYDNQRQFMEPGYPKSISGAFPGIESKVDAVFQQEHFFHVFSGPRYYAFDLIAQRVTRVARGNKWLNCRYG

In the case of `COc1ccc(S(=O)(=O)N(CCO[C@@H]2O[C@H](CO)[C@@H](O)[C@H](O)[C@H]2O)CC(=O)NO)cc1`, the Ki was 286 nM on Interstitial collagenase, 1.7 nM on Collagenase 3, 2000 nM on Matrilysin and 9.1 nM on Neutrophil collagenase. Besides, the solubility in data set [1] stood at 20 mg/mL (≈ 42.9 mM).
For the compound `O=C(CN(CCO)S(=O)(=O)c1ccc(-c2ccccc2)cc1)NO`, the Ki at Interstitial collagenase is 67 nM; on Collagenase 3 it was 2.7 nM; on Matrilysin, 1600 nM; at Neutrophil collagenase, 4.6 nM. Further, in data set [1], the concentration in solution (solubility) was 20 mg/mL (≈ 57.1 mM).
With `COc1ccc(S(=O)(=O)N(CCO)CC(=O)NO)cc1`, the inhibition constant (Ki) was 128 nM on Interstitial collagenase; 1 nM at Collagenase 3; 1500 nM at Matrilysin; 7.6 nM in data set [2]; 13 nM at Neutrophil collagenase. The same compound had a solubility in data set [1] of 20 mg/mL (≈ 65.7 mM).
On to `COc1ccc(S(=O)(=O)N(CC(=O)NO)C[C@H](O)CO)cc1`, for which the Ki on Interstitial collagenase turned out to be 160 nM; at Collagenase 3, 3.6 nM; on Matrilysin, 9000 nM; in data set [2], 8 nM; on Neutrophil collagenase it was 24 nM. The same compound gave a solubility in data set [1] of 20 mg/mL (≈ 59.8 mM).
For `COc1ccc(S(=O)(=O)N(C[C@H](O)CO)[C@H](CO)C(=O)NO)cc1`, the Ki on Interstitial collagenase amounted to 32 nM; at Collagenase 3, 1.7 nM; on Matrilysin, 344 nM; in data set [2], 7 nM; on Neutrophil collagenase, 8 nM. The compound further showed a solubility in data set [1] of 20 mg/mL (≈ 54.9 mM).
On to `COc1ccc(S(=O)(=O)N[C@H](CO)C(=O)NO)cc1`, for which the Ki was determined as 143 nM at Interstitial collagenase; 2.2 nM at Collagenase 3; 823 nM at Matrilysin; 6 nM in data set [2]; 9 nM at Neutrophil collagenase. Besides, the solubility in data set [1] was 20 mg/mL (≈ 68.9 mM).
For `COc1ccc(S(=O)(=O)N[C@@H](C(=O)NO)[C@@H](C)O)cc1`, the Ki at Interstitial collagenase worked out at 287 nM; at Collagenase 3, 2.9 nM; on Matrilysin it was 984 nM; in data set [2], 11 nM; on Neutrophil collagenase, 10 nM. Moreover, in data set [1], the solubility worked out at 20 mg/mL (≈ 65.7 mM).
Turning to `O=C(CN(CCO)S(=O)(=O)c1ccc(F)cc1)NO`, the Ki on Interstitial collagenase amounted to 151 nM; at Collagenase 3 it was 46 nM; at Matrilysin, 3000 nM; in data set [2], 40 nM; at Neutrophil collagenase it was 173 nM. Besides, in data set [1], the concentration in solution (solubility) was 20 mg/mL (≈ 68.4 mM).
`O=C(CN(C[C@H](O)CO)S(=O)(=O)c1ccc(-c2ccccc2)cc1)NO`: the Ki at Interstitial collagenase was found to be 742 nM; at Collagenase 3 it was 18 nM; at Matrilysin, 4000 nM; in data set [2], 60 nM; on Neutrophil collagenase, 48 nM. In data set [1], this compound gave a solubility below 1 mg/mL.
`COc1ccc(S(=O)(=O)N(CC(=O)NO)CC(C)C)cc1` returned a solubility in data set [1] of 20 mg/mL (≈ 63.2 mM). Further, the Ki is 3.1 nM at Collagenase 3, 13000 nM on Matrilysin, 4.3 nM in data set [2] and 9 nM on Neutrophil collagenase.
